# E-selectin induc: induces E-selectin expression in human endothelial cells; P16581; HUVEC E-selectin immunofluorescence imaging; normalized: neutral wells 0, TNF-alpha wells 100; activation, % at 7.58 µM; 0.37% of 260,000 active; AID 686992;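 active = mean E-selectin-positive cell signal at least 10% of the positive control, reached in at least 60% of replicates, without over 20% cell loss; inconclusive = no rule given, readout overlaps actives, possibly toxicity-flagged; inactive = the rest, including those meeting only one limit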
#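 System: HUVEC / Compound: single concentration / Signal: immunofluorescence imaging / Read-out: percent E-selectin-positive cells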
# SIRT5 block: sirtuin-5 (human) deacylase inhibition. 1.1% of 330,000 active. Q9NXA8. inhibition, % at 15 µM. Purified SirT5, succinyl-peptide AMC, trypsin-coupled fluorescence. AID 652115; in the data active = inhibition above about 15%; inconclusive = no clear call, values can overlap the other calls
# Target sequence (Q9NXA8 whole entry, looked up): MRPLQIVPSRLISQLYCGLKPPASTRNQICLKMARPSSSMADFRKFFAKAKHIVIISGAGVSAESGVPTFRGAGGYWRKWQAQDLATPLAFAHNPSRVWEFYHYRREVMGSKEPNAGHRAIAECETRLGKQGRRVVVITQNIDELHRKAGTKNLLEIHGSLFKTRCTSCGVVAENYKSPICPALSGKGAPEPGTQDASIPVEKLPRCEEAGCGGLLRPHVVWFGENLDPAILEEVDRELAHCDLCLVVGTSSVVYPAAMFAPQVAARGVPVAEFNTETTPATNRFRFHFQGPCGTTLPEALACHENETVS
# DENV2 CPE: DENV2-induced cell death inhibition; DENV2-infected cells, cytopathic effect rescue, plate reader; CPE inhibition, % at 9.99 µM; 1.7% of 350,000 active; in the data active = CPE inhibition above about 20%, passing the limit was not always enough; inconclusive = no clear call, values can overlap the other calls; tested in BHK-21 cells;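 also: 0% = median of neutral control wells and 100% = median of positive control wells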
# * = called active by the depositor; ? = inconclusive; . = no result given. In the library only some 2.9% were active in any assay of this set; here they are far more common.
SMILES,E-selectin induc,SIRT5 block,DENV2 CPE
CC(=O)c1sc(NC(=O)c2cc(=O)c3ccccc3o2)nc1C,.,-21,5
N#C[C@@H]1[C@H](c2ccc(C3=CCCC3)cc2)[C@H](CO)N1C(=O)C1CCCC1,2,3,7
C[C@@H]1CN([C@H](C)CO)C(=O)Cc2cc(NS(=O)(=O)c3cn(C)cn3)ccc2O[C@@H]1CN(C)Cc1ccccc1,0,-1,-5
Cc1ccc(Cl)c(OCCN2CCCC(C)C2)c1 (stereo not drawn),7,.,.
CC(C)N1C(=O)CCC1C(=O)O (stereo not drawn),.,-2,33*
CCOC(=O)[C@]12CCCC=C1N(Cc1ccco1)C(=O)[C@H](CC(=O)N1CCC(c3ccccc3)CC1)C2,.,-2,38*
Cc1noc(C)c1NC(=O)N(C)C[C@@H]1Oc2c(NS(=O)(=O)c3ccc(F)cc3)cccc2C(=O)N([C@H](C)CO)C[C@@H]1C,2,2,-6
Cc1ccc(C(=O)NNC(=O)CCC(=O)Nc2cccc(Cl)c2C)cc1,0,.,.
Cc1cc(C)n(CC(=O)NNC(=O)COc2ccc(F)cc2Br)n1,.,-1,-3
CCOc1ccc(NC(=O)CN(C)C(=O)c2ccccc2OCc2c(C)noc2C)cc1OCC,.,-4,25*
CCCC#Cc1ccc2c(c1)O[C@H](CN(C)C(=O)Nc1ccc(OC)cc1)[C@H](C)CN([C@H](C)CO)S2(=O)=O,.,4,-4
CCN(CC)c1ccc(/C=N/N2CCN(Cc3ccccc3Cl)CC2)cc1,.,-2,-1
C[C@@H]1CN([C@H](C)CO)C(=O)c2cccc(NC(=O)C3CCOCC3)c2O[C@H]1CN(C)Cc1ccc(C(F)(F)F)cc1,-13,-4,?
C[C@H]1CN([C@@H](C)CO)C(=O)c2cccc(NC(=O)c3ccc(-c4nccs4)cc3)c2O[C@H]1CN(C)S(C)(=O)=O,-4,17*,15
COc1ccc(NC(=O)N(C)C[C@H]2Oc3ccc(NC(=O)Nc4c(C)noc4C)cc3CC(=O)N([C@H](C)CO)C[C@@H]2C)cc1,0,0,-7
Cc1cc([N+](=O)[O-])nn1CC(=O)N1CCOCC1,0,-5,-7
COc1ccccc1NC(=O)N[C@H]1CC[C@H](CCNC(=O)c2ccc3c(c2)OCO3)O[C@@H]1CO,0,19*,12
CN(C)C(=O)[C@@H]1[C@@H](CO)[C@@H]2Cn3c(ccc(C4=CCCC4)c3=O)[C@@H]2N1Cc1ccc2c(c1)OCO2,0,8,15
COc1ccc2c3c([nH]c2c1)[C@@H](CO)N(C(=O)Nc1ccc(F)cc1)CC31CCN(S(=O)(=O)c2ccccc2)CC1,-1,.,71*
NNc1nc2c(Cl)ccc(Cl)c2s1,-1,1,-12
CCOc1cc(/C=N\n2nnnc2N)ccc1O,2,-1,-5
N#C[C@@H]1[C@H](c2ccccc2)[C@H](CO)N1C(=O)Cc1ccccc1,0,-2,74*
CO[C@@H]1CN(C)C(=O)c2cc(NC(=O)c3nc4ccccc4s3)ccc2OC[C@H](C)N(Cc2cncnc2)C[C@@H]1C,0,5,6
CNC[C@H]1Oc2ccc(NS(=O)(=O)c3ccc(Cl)cc3)cc2C(=O)N([C@@H](C)CO)C[C@@H]1C,.,-7,-1
CN(C)CCN(Cc1cccs1)S(=O)(=O)c1csc(C(N)=O)c1,1,33*,?
SMILES,E-selectin induc,SIRT5 block,DENV2 CPE
CCOC(=O)c1c(NC(=O)CSc2nnc(-c3c[nH]c4ccccc34)n2CCOC)sc2c1CCCCC2,0,-1,8
CCOC(=O)c1cnc2ccc(OCC)cc2c1NCCN1CCOCC1,.,-2,-11
CN(C)CC#Cc1cccc(-c2nc(C(=O)N3CCN(Cc4ccccc4)CC3)cc3c2[C@@H](CCO)N(S(=O)C(C)(C)C)C3)c1 (stereo partly drawn),.,.,0
N#Cc1ccc(OCC(=O)N/N=C2/CC(c3ccccc3)Oc3ccccc32)cc1 (stereo not drawn),-1,-3,2
COc1ccc(C2C3(C#N)C(N)=NC(OC)(OC)C23C#N)cc1 (stereo not drawn),.,18*,10
COc1cccc(S(=O)(=O)N(C)C[C@@H]2Oc3cc(C4=CCCCC4)ccc3S(=O)(=O)N([C@@H](C)CO)C[C@H]2C)c1,0,22*,4
COc1ccc(NC(=O)CC2C(=O)N(Cc3cccs3)C(=S)N2C(C)C)cc1 (stereo not drawn),0,31*,-3
O=S(=O)(c1ccccc1F)N1CC[C@H]2[C@H](CO)Nc3ccc(-c4cccc(F)c4)cc3[C@H]21,-1,2,29*
CCOCCCNC(=O)C(c1ccc(Cl)cc1)N(Cc1cccs1)C(=O)c1ccccn1 (stereo not drawn),.,18*,-3
O=C(Nc1cc(S(=O)(=O)N2CCOCC2)ccc1N1CCOCC1)c1ccccc1Cl,0,.,-6
C[C@H]1CN([C@@H](C)CO)C(=O)c2cccc(NS(=O)(=O)c3ccccc3)c2O[C@@H]1CN(C)S(=O)(=O)c1ccccc1,0,-2,17
CO[C@@H]1CN(C)C(=O)c2ccc(NC(=O)c3cnccn3)cc2OC[C@@H](C)NC[C@@H]1C,0,-1,-3
COc1ccc(C(=O)COC(=O)c2ccccc2C(=O)N(C)c2ccccc2)c(OC)c1,0,-4,-1
COc1ccc(/C=C/C(=O)C2CC2)cc1COc1cccc(C)c1C,.,-3,-8
Cc1c(O)nc2ccccn2c1=O,71*,.,-2
COc1cccc(N)c1,.,.,171*
COc1ccc2c3c([nH]c2c1)[C@H](CO)N(S(C)(=O)=O)CC31CN(C(=O)c2ccccc2)C1,0,.,-2
CC1Cc2ccccc2N1C(=S)NC(=O)c1ccco1 (stereo not drawn),0,1,10
c1ccc(-c2csc(-c3ccc(-c4csnn4)cc3)n2)cc1,0,4,54*
COc1ccccc1S(=O)(=O)N[C@@H]1CC[C@H](CCNC(=O)C2CCCC2)O[C@H]1CO,0,-1,5
C[C@@H]1CN([C@@H](C)CO)C(=O)CCCn2nncc2CO[C@H]1CN(C)S(=O)(=O)c1ccccc1,-3,0,16
NCC[C@@H]1CC[C@H](NC(=O)c2ccccc2F)[C@@H](CO)O1,0,-2,-4
COc1ccccc1/C=N/NC(=O)c1ccc(Br)cc1,.,-9,10
CCOc1cc(/C=N/NC(=O)C(N)=O)cc(Br)c1O,.,9,6
COc1ccccc1Cc1c(-c2ccc(C)cc2)nc2ccc(Br)cn12,1,1,2
SMILES,E-selectin induc,SIRT5 block,DENV2 CPE
C[C@H]1CN([C@@H](C)CO)C(=O)c2cc(-c3cccnc3)cnc2O[C@H]1CN(C)C(=O)NC1CCCC1,0,3,2
O=C(C1CCC1)N1CC(=O)N2[C@H](CO)[C@@H](c3ccc(Br)cc3)[C@H]2C1,0,-5,-3
Cc1ccc(S(=O)(=O)N(C)C[C@H]2OCCCC[C@@H](C)Oc3ccc(NS(=O)(=O)c4ccc(Cl)cc4)cc3C(=O)N([C@H](C)CO)C[C@H]2C)cc1,0,29*,4
COc1ccc(CNC2CCSc3ccccc32)cc1OC (stereo not drawn),0,0,7
Cc1ccc(-n2ccnc(SCC(=O)NC3CCCC3)c2=O)cc1Cl,0,-1,-5
C[C@@H]1CN([C@H](C)CO)C(=O)c2cccc(NC(=O)Nc3ccc(C(F)(F)F)cc3)c2O[C@H]1CN(C)S(=O)(=O)c1cccs1,16,17*,4
C[C@H]1CN([C@@H](C)CO)C(=O)CCCn2cc(nn2)CO[C@@H]1CN(C)C(=O)Nc1ccc(C(C)(C)C)cc1,0,1,14
CCOCCCNC(=O)c1ccc2c(c1)N=C(CC)c1cc(Br)ccc1S2,.,17*,-8

# High-throughput results: PubChem BioAssay, Broad Institute
